Published values gathered from unrelated publications.
Cell line: PC-3
Read-out: cell growth or viability

| Compound | method | concentration | inhibition [%] |
| --- | --- | --- | --- |
| COc1cccc(NC(=O)CN2C(=O)/C(=C/c3cccs3)SC2=S)c1 | MTT | 10 µM | 7.28 |
| O=C(Nc1cccc(Cc2ccccc2)c1)C1CCCN(C(=O)c2cccc(-c3ccco3)c2)C1 (stereo not drawn) | WST-1 | 100 µM | 0 |
| COc1ccc(C(=O)/C=C/c2ccccc2Br)cc1S(N)(=O)=O | SRB | 10 µM | 79 |
| O=C(Nc1cccc(-c2ccco2)c1)C1CCCN(C(=O)c2cc(C(F)(F)F)cc(C(F)(F)F)c2)C1 (stereo not drawn) | WST-1 | 100 µM | 0 |
| COc1cc(CNC(=O)C[C@H](C)CCC=C(C)C)ccc1OCc1cn(-c2ccc(Cl)cc2)nn1 | SRB | 10 µM | 28 |
| O=C1Nc2ccccc2C1=NNc1nnc2n1N=C(c1ccccc1)CS2 | SRB | 10 µM | 20 |
| COc1ccc(C(=O)/C=C/c2c(F)cccc2Cl)cc1S(N)(=O)=O | SRB | 10 µM | 81 |
| O=C(CN1C(=O)/C(=C/c2ccncc2)SC1=S)Nc1ccccc1 | MTT | 10 µM | 5.33 |
| O=C(Nc1cccc(S(=O)(=O)N2CCCC2)c1)C1CCCN(C(=O)c2cc(C(F)(F)F)cc(C(F)(F)F)c2)C1 (stereo not drawn) | WST-1 | 100 µM | 0 |
| COc1ccc(C(=O)/C=C/c2cccc(Cl)c2)cc1S(N)(=O)=O | SRB | 10 µM | 68 |
| O=C(CN1C(=O)/C(=C/c2ccc(Cl)cc2)SC1=S)Nc1ccccc1 | MTT | 10 µM | 32.3 |
| COc1ccc(C(=O)/C=C/c2cccc(Cl)c2Cl)cc1S(N)(=O)=O | SRB | 10 µM | 95 |
| CCc1cccc(NC(=O)C2CCCN(C(=O)c3cc(C(F)(F)F)cc(C(F)(F)F)c3)C2)c1 (stereo not drawn) | WST-1 | 100 µM | 0 |
| COc1ccc(C(=O)/C=C/c2cccnc2)cc1S(N)(=O)=O | SRB | 10 µM | 22 |
| COc1ccc(/C=C2\SC(=S)N(CC(=O)Nc3ccccc3)C2=O)cc1 | MTT | 10 µM | 25 |
